Assay [1] deals with Aeromonas allosaccharophila. The experiment in a line: Antimicrobial activity against Aeromonas allosaccharophila AL-1 expressing beta-lactamase PER6 by agar dilution method. The assay is classed as functional. The method, boiled down: (§1)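 The test organism was environmental isolate AL-1, recovered from Seine River water on MacConkey agar containing ceftazidime (2 μg/ml). It was identified by API 32GN and 16S rRNA gene sequencing. MICs were determined by agar dilution on Mueller-Hinton agar and interpreted by CLSI guidelines.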
A general note: Agar dilution tests growth on a series of plates holding different concentrations.

Assay [2] has as its system Escherichia coli. The experiment in a line: Antimicrobial activity against Escherichia coli DH10B harboring recombinant Aeromonas allosaccharophila AL-1 beta-lactamase PER1 by agar dilution method. The assay is classed as functional. The note with it: K-12 DH10B.
For assay [3], the system named is Escherichia coli. Briefly: Antimicrobial activity against Escherichia coli DH10B by agar dilution method. The assay is classed as functional. The conditions noted are these: K-12 DH10B. A digest of the protocol: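 MICs measured by agar dilution on Mueller-Hinton agar plates, the method used for imipenem and imipenem combined with clavulanate; other MICs were obtained by Etest. Results were interpreted according to CLSI guidelines. Test strains were E. coli DH10B recombinants carrying cloned PER-1, PER-2 or PER-6 β-lactamase genes.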

Assay [4] deals with Escherichia coli. The experiment in a line: Antimicrobial activity against Escherichia coli DH10B harboring recombinant Aeromonas allosaccharophila AL-1 beta-lactamase PER6 by agar dilution method. The class given is functional. The conditions noted are these: K-12 DH10B.
Assay [5] concerns Escherichia coli. The experiment in a line: Antimicrobial activity against Escherichia coli DH10B harboring recombinant Aeromonas allosaccharophila AL-1 beta-lactamase PER2 by agar dilution method. The assay is classed as functional. The note with it: K-12 DH10B.
The test system of assay [6] is Aeromonas allosaccharophila. Briefly: Ratio of Kcat to Km for Aeromonas allosaccharophila AL-1 beta-lactamase PER2.
Assay [7] relates to Aeromonas allosaccharophila. The experiment in a line: Antimicrobial activity against Aeromonas allosaccharophila AL-1 expressing beta-lactamase PER6 by agar dilution method in presence of 4 ug/ml of clavulanic acid. The class given is functional. The method, boiled down: as §1

Each structure is given as a SMILES string. Converted amounts (≈) assume the structure as drawn. Bounds are passed on as bounds.

For orientation: MIC means the lowest concentration found to suppress growth. Take `CO/N=C(\C(=O)N[C@@H]1C(=O)N2C(C(=O)[O-])=C(C[n+]3cccc4c3CCC4)CS[C@H]12)c1csc(N)n1` [CEFPIROME]: the minimal inhibitory concentration (MIC) in assay [1] was 0.5 µg/mL (≈ 0.972 µM); in the assay with Escherichia coli [2] it was 16 µg/mL; in the assay on Escherichia coli [3], 0.06 µg/mL (≈ 0.117 µM); in the assay on Escherichia coli [4] it was 8 µg/mL; with Escherichia coli [5], 16 µg/mL.

For orientation: kcat/Km means the second-order rate constant that governs catalysis at low substrate concentration. `CC(C)(O/N=C(\C(=O)N[C@@H]1C(=O)N2C(C(=O)[O-])=C(C[n+]3ccccc3)CS[C@H]12)c1csc(N)n1)C(=O)O` [CEFTAZIDIME]: the minimal inhibitory concentration (MIC) in assay [1] was 128 µg/mL (≈ 234 µM); in the assay with Escherichia coli [2], above 256 µg/mL; against Escherichia coli [3] it was 0.5 µg/mL (≈ 0.915 µM); in the assay on Escherichia coli [4], above 256 µg/mL; with Escherichia coli [5] it was above 256 µg/mL. In addition, the kcat/Km in assay [6] was 430000 M⁻¹ s⁻¹.

In the case of `CC(=O)OCC1=C(C(=O)O)N2C(=O)[C@@H](NC(=O)Cc3cccs3)[C@H]2SC1` [CEPHALOTHIN], the minimum inhibitory concentration (MIC) is 16 µg/mL (≈ 40.4 µM) in assay [1]; above 256 µg/mL with Escherichia coli [2]; 2 µg/mL (≈ 5.04 µM) in the assay with Escherichia coli [3]; above 256 µg/mL in the assay on Escherichia coli [4]; above 256 µg/mL in the assay with Escherichia coli [5]. Further, in assay [6], the kcat/Km came out at 670000 M⁻¹ s⁻¹.

In the case of `C[C@@H](O)[C@H]1C(=O)N2C(C(=O)O)=C(SCCNC=N)C[C@H]12` [IMIPENEM ANHYDROUS], the minimal inhibitory concentration (MIC) was 1 µg/mL (≈ 3.34 µM) in assay [1] and 0.5 µg/mL in assay [7]. Besides, the kcat/Km in assay [6] is below 10000 M⁻¹ s⁻¹.

For the origin of these results see ChEMBL document CHEMBL1687755, “PER-6, an extended-spectrum beta-lactamase from Aeromonas allosaccharophila” (Antimicrob Agents Chemother, 2010).
